# From ChEMBL document CHEMBL5058577, “EUbOPEN Chemogenomics Library 2 (Multiplex)” (2022)
# System: U2OS
# Experiment: Multiplex assay against U2OS
# Type: toxicity, cell-based
# Conditions: human
# Summary of the method: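 On a CQ1 microscope at 37°C and 5% CO2, live cells were imaged after compound addition. They had been stained at seeding with Hoechst33342, BioTracker Green Microtubule Cytoskeleton Dye, MitoTracker Red and Annexin V Alexa Fluor 680. CellPathfinder machine-learning gating assigned cells to Hoechst high-intensity objects or normal cells, normal cells to healthy, pyknosed or fragmented nuclei, and pyknosed cells to mitotic or apoptotic. Tubulin, mitochondrial-mass and membrane-permeability phenotypes are per cents of healthy-nucleus cells.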
# [1] = 12 h, 1 µM, compound concentration 1 uM, replicate 1
# [2] = 12 h, 1 µM, compound concentration 1 uM, replicate 2
# [3] = 12 h, 10 µM, compound concentration 10 uM, replicate 1
# [4] = 12 h, 10 µM, compound concentration 10 uM, replicate 2
# [5] = 24 h, 1 µM, compound concentration 1 uM, replicate 1
# [6] = 24 h, 1 µM, compound concentration 1 uM, replicate 2
# [7] = 24 h, 10 µM, compound concentration 10 uM, replicate 1
# [8] = 24 h, 10 µM, compound concentration 10 uM, replicate 2
# [9] = 48 h, 1 µM, compound concentration 1 uM, replicate 1
# [10] = 48 h, 1 µM, compound concentration 1 uM, replicate 2
# [11] = 48 h, 10 µM, compound concentration 10 uM, replicate 1
# [12] = 48 h, 10 µM, compound concentration 10 uM, replicate 2
smiles,measurement,setting,value
Cl.N=C(N)NC(=O)Cc1c(Cl)cccc1Cl [GUANFACINE HYDROCHLORIDE],Population Apoptotic (%),[1],80%
same,Population Fragmented Nuclei (%),[1],28%
same,Population Healthy Nuclei (%),[1],55%
same,Population Hoechst High Intensity Objects (%),[1],4%
same,Population Membrane Permeable-Phenotype (%),[1],5%
same,Population Mitochondria Different-Phenotype (%),[1],1%
same,Population Mitotic Cells (%),[1],19%
same,Population Normal (%),[1],95%
same,Population Pyknosed Nuclei (%),[1],16%
same,Population Tubulin-Different-Phenotype (%),[1],2%
same,Total Cell Count,[1],165
same,Population Apoptotic (%),[2],100%
same,Population Fragmented Nuclei (%),[2],20%
same,Population Healthy Nuclei (%),[2],72%
same,Population Hoechst High Intensity Objects (%),[2],2%
same,Population Membrane Permeable-Phenotype (%),[2],8%
same,Population Mitochondria Different-Phenotype (%),[2],2%
same,Population Mitotic Cells (%),[2],0%
same,Population Normal (%),[2],97%
same,Population Pyknosed Nuclei (%),[2],7%
same,Population Tubulin-Different-Phenotype (%),[2],6%
same,Total Cell Count,[2],129
same,Population Apoptotic (%),[3],87%
same,Population Fragmented Nuclei (%),[3],27%
same,Population Healthy Nuclei (%),[3],61%
same,Population Hoechst High Intensity Objects (%),[3],1%
same,Population Membrane Permeable-Phenotype (%),[3],10%
same,Population Mitochondria Different-Phenotype (%),[3],3%
same,Population Mitotic Cells (%),[3],12%
same,Population Normal (%),[3],98%
same,Population Pyknosed Nuclei (%),[3],11%
same,Population Tubulin-Different-Phenotype (%),[3],7%
same,Total Cell Count,[3],280
same,Population Apoptotic (%),[4],77%
same,Population Fragmented Nuclei (%),[4],18%
same,Population Healthy Nuclei (%),[4],74%
same,Population Membrane Permeable-Phenotype (%),[4],12%
same,Population Mitochondria Different-Phenotype (%),[4],7%
same,Population Mitotic Cells (%),[4],22%
same,Population Pyknosed Nuclei (%),[4],7%
same,Population Tubulin-Different-Phenotype (%),[4],10%
same,Total Cell Count,[4],130
same,Population Apoptotic (%),[5],75%
same,Population Fragmented Nuclei (%),[5],32%
same,Population Healthy Nuclei (%),[5],56%
same,Population Hoechst High Intensity Objects (%),[5],3%
same,Population Membrane Permeable-Phenotype (%),[5],5%
same,Population Mitochondria Different-Phenotype (%),[5],3%
same,Population Mitotic Cells (%),[5],25%
same,Population Normal (%),[5],96%
same,Population Pyknosed Nuclei (%),[5],10%
same,Population Tubulin-Different-Phenotype (%),[5],2%
same,Total Cell Count,[5],194
same,Population Apoptotic (%),[6],83%
same,Population Fragmented Nuclei (%),[6],18%
same,Population Healthy Nuclei (%),[6],74%
same,Population Hoechst High Intensity Objects (%),[6],0%
same,Population Membrane Permeable-Phenotype (%),[6],8%
same,Population Mitochondria Different-Phenotype (%),[6],4%
same,Population Mitotic Cells (%),[6],16%
same,Population Normal (%),[6],99%
same,Population Pyknosed Nuclei (%),[6],7%
same,Population Tubulin-Different-Phenotype (%),[6],5%
same,Total Cell Count,[6],160
same,Population Apoptotic (%),[7],84%
same,Population Fragmented Nuclei (%),[7],25%
same,Population Healthy Nuclei (%),[7],64%
same,Population Hoechst High Intensity Objects (%),[7],0%
same,Population Membrane Permeable-Phenotype (%),[7],9%
same,Population Mitochondria Different-Phenotype (%),[7],2%
same,Population Mitotic Cells (%),[7],15%
same,Population Normal (%),[7],99%
same,Population Pyknosed Nuclei (%),[7],9%
same,Population Tubulin-Different-Phenotype (%),[7],4%
same,Total Cell Count,[7],326
same,Population Apoptotic (%),[8],83%
same,Population Fragmented Nuclei (%),[8],15%
same,Population Healthy Nuclei (%),[8],76%
same,Population Hoechst High Intensity Objects (%),[8],2%
same,Population Membrane Permeable-Phenotype (%),[8],10%
same,Population Mitochondria Different-Phenotype (%),[8],4%
same,Population Mitotic Cells (%),[8],16%
same,Population Normal (%),[8],97%
same,Population Pyknosed Nuclei (%),[8],7%
same,Population Tubulin-Different-Phenotype (%),[8],5%
same,Total Cell Count,[8],160
same,Population Apoptotic (%),[9],89%
same,Population Fragmented Nuclei (%),[9],28%
same,Population Healthy Nuclei (%),[9],60%
same,Population Hoechst High Intensity Objects (%),[9],2%
same,Population Membrane Permeable-Phenotype (%),[9],4%
same,Population Mitochondria Different-Phenotype (%),[9],3%
same,Population Mitotic Cells (%),[9],10%
same,Population Normal (%),[9],97%
same,Population Pyknosed Nuclei (%),[9],10%
same,Population Tubulin-Different-Phenotype (%),[9],3%
same,Total Cell Count,[9],262
same,Population Apoptotic (%),[10],90%
same,Population Fragmented Nuclei (%),[10],16%
same,Population Healthy Nuclei (%),[10],73%
same,Population Hoechst High Intensity Objects (%),[10],3%
same,Population Membrane Permeable-Phenotype (%),[10],8%
same,Population Mitochondria Different-Phenotype (%),[10],4%
same,Population Mitotic Cells (%),[10],9%
same,Population Normal (%),[10],96%
same,Population Tubulin-Different-Phenotype (%),[10],6%
same,Total Cell Count,[10],217
same,Population Apoptotic (%),[11],90%
same,Population Fragmented Nuclei (%),[11],21%
same,Population Healthy Nuclei (%),[11],68%
same,Population Hoechst High Intensity Objects (%),[11],2%
same,Population Membrane Permeable-Phenotype (%),[11],8%
same,Population Mitochondria Different-Phenotype (%),[11],3%
same,Population Mitotic Cells (%),[11],9%
same,Population Normal (%),[11],97%
same,Population Pyknosed Nuclei (%),[11],10%
same,Population Tubulin-Different-Phenotype (%),[11],4%
same,Total Cell Count,[11],440
same,Population Apoptotic (%),[12],95%
same,Population Fragmented Nuclei (%),[12],14%
same,Population Healthy Nuclei (%),[12],74%
same,Population Hoechst High Intensity Objects (%),[12],1%
same,Population Membrane Permeable-Phenotype (%),[12],10%
same,Population Mitochondria Different-Phenotype (%),[12],1%
same,Population Mitotic Cells (%),[12],4%
same,Population Normal (%),[12],98%
same,Population Pyknosed Nuclei (%),[12],11%
same,Population Tubulin-Different-Phenotype (%),[12],3%
same,Total Cell Count,[12],213
